Activity calls are given as the source filed them. The rule behind the calls is not given here. Where a SMILES comes first, the peptide text is derived from it. The star is where a group is joined. X1 = COc1ccc(S*)cc1; SEt = CCS*
Experiments:
[1] = Inhibition of calpain-10 in rabbit mitochondrial matrix fractions by spectrofluorimetry; design: species or system Oryctolagus cuniculus
How it was run: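 Matrix fraction from Percoll/sucrose-purified rabbit renal cortical mitochondria, stored at -80°C. Matrix added to activity buffer, then inhibitor at various concentrations and sLLVY-AMC (50 µM); AMC hydrolysis followed spectrofluorometrically under linear conditions. IC50 from means of at least 3 separate experiments.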

Oryctolagus cuniculus [2] = species on record: Oryctolagus cuniculus; assay: Inhibition of calpain-10 in rabbit mitochondrial matrix fractions at 1 uM preincubated for 5 mins in presence of 1 mM dithiothreitol by spectrofluorimetry
How it was run: (§1)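 Rabbit renal mitochondrial matrix preincubated 15 min with inhibitor (1 µM), activity on sLLVY-AMC measured 5 min; then BME (1 mM) or DTT (1 mM) added for 5 min and AMC release monitored for another 5 min. Mean and SE, n ≥ 3.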

Oryctolagus cuniculus [3] = species on record: Oryctolagus cuniculus; assay: Inhibition of calpain-10 in rabbit mitochondrial matrix fractions at 1 uM preincubated for 5 mins by spectrofluorimetry
Oryctolagus cuniculus [4] = species on record: Oryctolagus cuniculus; assay: Inhibition of calpain-10 in rabbit mitochondrial matrix fractions at 1 uM preincubated for 5 mins in presence of 1 mM beta-mercaptoethanol by spectrofluorimetry; how it was run: as §1

| IC50 [1] | Compound | further results |
| --- | --- | --- |
| > 100 µM | CSC[C@H](N)C(=O)N[C@@H](Cc1ccc(O)cc1)C(=O)NCC(=O)N[C@@H](C)C(=O)N[C@@H](CCCCN)C(=O)O (H-C(Me)YGAK-OH) | – |
| 2 µM | C[C@H](NC(=O)CNC(=O)[C@H](C)NC(=O)[C@@H](N)CS)C(=O)N[C@@H](CCCCN)C(=O)O (H-CAGAK-OH) | – |
| 0.004 µM | CCCC[C@@H](C=O)NC(=O)[C@H](CC(C)C)NC(=O)OCc1ccccc1 [CALPEPTIN] | – |
| 0.1 µM | C[C@H](NC(=O)CNC(=O)[C@H](Cc1ccc(O)cc1)NC(=O)[C@@H](N)CS)C(=O)N[C@@H](CCCCN)C(=O)O (H-CYGAK-OH) | Activity (Oryctolagus cuniculus [2]): inactive; inhibition (Oryctolagus cuniculus [3]): 90%; Activity (Oryctolagus cuniculus [4]): inactive |
| 0.24 µM | N=C(N)NCCC[C@H](NC(=O)CNC(=O)[C@H](Cc1ccc(O)cc1)NC(=O)[C@@H](N)CS)C(=O)N[C@@H](CCCCN)C(=O)O (H-CYGRK-OH) | – |
| > 100 µM | C[C@H](NC(=O)CNC(=O)[C@H](Cc1ccc(O)cc1)NC(=O)[C@@H](N)CS)C(=O)O (H-CYGA-OH) | – |
| > 40 µM | CC(C)[C@H](NC(=O)[C@@H](N)CS)C(=O)NCC(=O)N[C@@H](C)C(=O)N[C@@H](CCCCN)C(=O)O (H-CVGAK-OH) | – |
| 2 µM | CCSSC[C@H](N)C(=O)N[C@@H](Cc1ccc(O)cc1)C(=O)NCC(=O)N[C@@H](C)C(=O)N[C@@H](CCCCN)C(=O)O (H-C(SEt)YGAK-OH) | – |
| 0.06 µM | COc1ccc(SSC[C@H](N)C(=O)N[C@@H](Cc2ccc(O)cc2)C(=O)NCC(=O)N[C@@H](C)C(=O)N[C@@H](CCCCN)C(=O)O)cc1 (H-C(X1)YGAK-OH) | – |
| 0.29 µM | N=C(N)NCCC[C@H](NC(=O)CNC(=O)[C@H](Cc1ccc(O)cc1)NC(=O)[C@@H](N)CS)C(=O)N[C@@H](CCCCN)C(=O)N[C@@H](CCCCN)C(=O)O (H-CYGRKK-OH) | – |

| Compound | IC50 [1] | further results |
| --- | --- | --- |
| C[C@H](NC(=O)CNC(=O)[C@@H](N)Cc1ccc(O)cc1)C(=O)N[C@@H](CCCCN)C(=O)O (H-YGAK-OH) | > 100 µM | – |

Source: ChEMBL document CHEMBL1139348, “Identification and optimization of a novel inhibitor of mitochondrial calpain 10” (J Med Chem, 2009)
